Experimental data from paper PMC6639057 (Investigational new drugs, 2018).
Several values for one entry are separate records, joined by “and”; a condition that tells them apart may be missing. Equal entries are not always repeated. Entries after “also recorded” stand apart in the source; their conditions may differ.

Experiments:
advanced solid tumors = test: Tumor response, dose-escalation cohorts; assay type: in vivo, human
In short: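 Adults with refractory advanced solid tumours took the drug orally once each morning on days 1–4 of 14-day cycles, fasting from 2 h predose (water only) until 1 h postdose. Doses were 1–30 mg (and 25 mg) without G-CSF, or 30–50 mg with subcutaneous G-CSF (300 or 480 µg daily). Scans were read centrally by RECIST 1.1 and locally by RECIST 1.0, with GCIG criteria for ovarian tumours.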

[1] = test system: taxane-resistant triple-negative breast cancer; test: Tumor response, dose-expansion TNBC cohort; assay type: in vivo, human
[2] = test system: taxane- and platinum-resistant ovarian cancer; test: Tumor response, dose-expansion ovarian cancer cohort; assay type: in vivo, human
[3] = test system: patients with advanced solid tumors; test: Dose-limiting toxicities and maximum tolerated dose, dose-escalation phase; assay type: in vivo
[4] = test system: breast cancer cell lines with TP53 loss of function mutations; settings: cited from earlier work
Plasma pharmacokinetics = assay type: in vivo, human; settings: for AUC(0-t): 40 mg, Mean AUC24h, 40 mg once daily, dose expansion
p-histone H3 = settings: not measured in this study; no reference given; cited from earlier work
[5] = test system: TNBC cell lines and xenografts; settings: in combination with ixabepilone; cited from earlier work
[6] = test system: xenografts of diverse tumor types that were resistant to either docetaxel or paclitaxel; settings: mouse models; cited from earlier work
[7] = Central read, RECIST 1.1, expansion 40 mg + G-CSF, TNBC (n = 14)
[8] = Local read, RECIST 1.0, expansion 40 mg + G-CSF, TNBC (n = 14)
[9] = Central read, RECIST 1.1, expansion 40 mg + G-CSF, OC (n = 29)
[10] = GCIG criteria (RECIST 1.1 and CA 125), expansion 40 mg + G-CSF, OC (n = 29)
[11] = Local read, RECIST 1.0, expansion 40 mg + G-CSF, OC (n = 29)

Compound: Cc1csc(-c2nnc(Nc3ccc(Oc4ncccc4-c4ccnc(N)n4)cc3)c3ccccc23)c1 [AMG 900]
- Progressive disease (advanced solid tumors; dose-escalation phase (12 patients of 50)): 24%
- Stable disease (best response) (advanced solid tumors; dose-escalation phase, RECIST 1.1 (29 patients of 50)): 58%
- Tumor response, one patient with TNBC ([1]; 40 mg + G-CSF, RECIST 1.0 (local read)): partial response per RECIST 1.0 (local read) that was not confirmed per RECIST 1.1 (central read)
- Progression-free survival, median (80% CI) ([1]; Central read, RECIST 1.1, Kaplan-Meier, expansion 40 mg + G-CSF, TNBC (n = 14)): 7.6 (4.1–23.6) weeks
- Best overall response: Complete response [1, 7]: 0 Patients (%)
- Best overall response: Not evaluable (postbaseline scan not readable) [1, 7]: 3 (21) Patients (%)
- Best overall response: Partial response [1, 7]: 0 Patients (%)
- Best overall response: Progressive disease [1, 7]: 4 (29) Patients (%)
- Best overall response: Stable disease [1, 7]: 7 (50) Patients (%)
- Best overall response: Complete response [1, 8]: 0 Patients (%)
- Best overall response: Not evaluable (postbaseline scan not readable) [1, 8]: 3 (21) Patients (%)
- Best overall response: Partial response [1, 8]: 1 (7) Patients (%)
- Best overall response: Progressive disease [1, 8]: 5 (36) Patients (%)
- Best overall response: Stable disease [1, 8]: 5 (36) Patients (%)
- Objective responses ([1]; RECIST 1.1 (central read), TNBC): No objective responses; also recorded: No patients with TNBC had an objective response
- Died or had progressive disease ([1]; RECIST 1.1 (central read), TNBC (7 of 14)): 50.0%
- Stable disease as best overall tumor response ([1]; RECIST 1.1, TNBC (7 of 14)): 50.0%
- Progression-free survival, median (80% CI) ([2]; Central read, RECIST 1.1, Kaplan-Meier, expansion 40 mg + G-CSF, OC (n = 29)): 31.7 (23.7–47.6) weeks
- Best overall response: Complete response [2, 9]: 0 Patients (%)
- Best overall response: Not evaluable (postbaseline scan not readable) [2, 9]: 2 (7) Patients (%)
- Best overall response: Partial response [2, 9]: 3 (10) Patients (%)
- Best overall response: Progressive disease [2, 9]: 3 (10) Patients (%)
- Best overall response: Stable disease [2, 9]: 21 (72) Patients (%)
- Best overall response: Complete response [2, 10]: 0 Patients (%)
- Best overall response: Not evaluable (postbaseline scan not readable) [2, 10]: 3 (10) Patients (%)
- Best overall response: Partial response [2, 10]: 7 (24) Patients (%)
- Best overall response: Progressive disease [2, 10]: 3 (10) Patients (%)
- Best overall response: Stable disease [2, 10]: 16 (55) Patients (%)
- Partial response ([2]; GCIG criteria (RECIST 1.1 and CA 125), expansion ovarian cancer (7 of 29)): 24.1%
- Objective response rate (ORR) ([2]; GCIG criteria (central read), expansion ovarian cancer, 95% CI 10.3%–43.5%): 24.1%
- Progressive disease ([2]; GCIG criteria, expansion ovarian cancer (3 of 29)): 10.3%
- Stable disease ([2]; GCIG criteria, expansion ovarian cancer (16 of 29)): 55.2%
- Median (80% CI) PFS ([2]; Kaplan-Meier, ovarian cancer patients from dose-escalation (n = 4) and dose-expansion (n = 29)): 34.1 (31.1–not estimable) weeks
- Best overall response: Complete response [2, 11]: 0 Patients (%)
- Best overall response: Not evaluable (postbaseline scan not readable) [2, 11]: 2 (7) Patients (%)
- Best overall response: Partial response [2, 11]: 3 (10) Patients (%)
- Best overall response: Progressive disease [2, 11]: 4 (14) Patients (%)
- Best overall response: Stable disease [2, 11]: 20 (69) Patients (%)
- Progressive disease ([2]; RECIST 1.1, expansion ovarian cancer (3 of 29)): 10.3%
- Stable disease as best response ([2]; RECIST 1.1, expansion ovarian cancer (21 of 29)): 72.4%
- Median duration of response ([2]; RECIST 1.1, expansion ovarian cancer, 95% CI: 16.1–34.1): 24.1 weeks
- Objective response rate (ORR) ([2]; RECIST 1.1 central read, expansion ovarian cancer, 95% CI 2.0%–28.0%): 10.3%
- Partial response ([2]; RECIST 1.1 central, expansion ovarian cancer (3 of 29)): 10.3%
- Duration of partial response, individual patients ([2]; by GCIG criteria, same three ovarian cancer patients): 16.1 weeks and 65.6 weeks and 74.9 weeks
- Duration of partial response, individual patients ([2]; by RECIST 1.1, three ovarian cancer patients): 34.1 weeks and 24.1 weeks and 16.1 weeks
- DLTs overall ([3]; in vivo): nine DLTs were reported in eight patients
- Maximum tolerated dose (MTD) and recommended phase 2 dose ([3]; with G-CSF, daily, 4 days on, 10 days off): 40 mg
- Maximum tolerated dose (MTD) ([3]; with G-CSF, oral, 4 days on/10 days off): 40 mg/day
- Maximum tolerated dose (MTD) ([3]; without G-CSF, daily, 4 days on, 10 days off): 25 mg
- Maximum tolerated dose (MTD) ([3]; without G-CSF, oral, 4 days on/10 days off): 25 mg/day
- Sensitivity to AMG 900 compared with cell lines without such mutations [4]: greater sensitivity
- Accumulation based on AUC8h (Plasma pharmacokinetics; cycle 1 day 1 to cycle 1 day 4, all dose cohorts): < 2 fold
- Tmax (Plasma pharmacokinetics; human, plasma, oral): 1 to 3 h
- half-life (Plasma pharmacokinetics; human, plasma, oral): 6 to 9 h
- AUC(0-t) (Plasma pharmacokinetics; human, plasma, oral, CRPC): 7700 ng·h/mL
- AUC(0-t) (Plasma pharmacokinetics; human, plasma, oral, TNBC): 10600 ng·h/mL
- AUC(0-t) (Plasma pharmacokinetics; human, plasma, oral, ovarian cancer cohort): 12900 ng·h/mL
- Mean exposure (AUC24h) versus dose (Plasma pharmacokinetics; oral, 1 to 50 mg): increased as the dose increased
- 50% inhibitory concentration for the in vivo inhibition of p-histone H3 (p-histone H3): 273 ng/mL
- Growth of TNBC cell lines and xenografts [5]: inhibited growth
- Growth of xenografts [6]: inhibited growth
